Hits are enriched below; roughly 1.3% of the tested compounds scored in any of these assays.
Biofilm kill mix = mixtures killing C. albicans biofilm; 0.02% of 120,000 active; AID 1242; inhibition, % at 7.6 µM; C. albicans biofilm persisters + clotrimazole, fluorescence viability; primary screen in compound mixtures of four per well;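 further: compounds exposed to preformed 24 h biofilms for 48 h; 0% = untreated biofilm control and 100% = clotrimazole plus chlorhexidine kill blank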
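Probe or stimulus – Clotrimazole 50 µg/mL co-treatment · System – C. albicans biofilms · Schedule – 24 h biofilm formation, then 48 h compound exposure, 37 °C · Evaluation – percent inhibition of biofilm viability · Technique – 2-h Alamar Blue fluorescence, 535/590 nm excitation/emission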
TbHK1 inh = blocks Trypanosoma brucei hexokinase 1 activity; recombinant TbHK1, G6PDH-coupled NADH A340; inhibition, % at 10 µM; 0.11% of 220,000 active; AID 1430;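 active means inhibition of 50% or more in the single-dose primary screen; inactive means inhibition below 50%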
S1P4 agonist = human S1P4 receptor agonism | O95977 | S1P4-expressing cell line, agonist reporter assay | activation, % at 4.98 µM | 0.35% of 220,000 active; in the data active means activation above about 11%;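 further: 0% = DMSO vehicle and 100% = reference agonist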
Target sequence (O95977 whole entry, looked up): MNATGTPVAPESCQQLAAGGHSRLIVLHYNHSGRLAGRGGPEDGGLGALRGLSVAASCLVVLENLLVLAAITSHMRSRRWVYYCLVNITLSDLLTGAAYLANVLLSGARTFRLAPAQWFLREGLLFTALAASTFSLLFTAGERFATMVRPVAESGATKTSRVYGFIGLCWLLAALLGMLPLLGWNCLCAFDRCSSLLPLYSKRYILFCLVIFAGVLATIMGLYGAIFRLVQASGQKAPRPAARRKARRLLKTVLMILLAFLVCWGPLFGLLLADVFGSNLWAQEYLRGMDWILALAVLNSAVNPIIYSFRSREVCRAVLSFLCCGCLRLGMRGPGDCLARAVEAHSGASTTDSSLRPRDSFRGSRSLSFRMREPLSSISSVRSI
Dynein cargo inh = blocks dynein driven cargo transport along microtubules; 3617.4 mouse cells, GR-EGFP nuclear translocation imaging; test concentration mostly 20 µM; stimulated with dexamethasone, 1 µM; stronger effect = lower value; z-score, hits read low; 0.47% of 220,000 active;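 active means plate z-score of nuclear minus cytoplasmic receptor signal below a set negative limit, without overly bright fluorescence or cell loss, cut at about -3.5 in these data, passing the limit was not always enough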;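 further: z-score of nuclear minus cytoplasmic ring GR-EGFP intensity difference per well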
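Schedule: 48 h induction, then 1 h compound, then 30 min agonist, 37 °C. Buffer or medium: tetracycline-free induction medium containing charcoal-stripped FBS. Reagent: 1.0 µM final dexamethasone stimulus. Evaluation: nuclear versus cytoplasmic GR-EGFP signal, averaged per well. Signal: high-content fluorescence imaging after fixation.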
S1P4 antagonist = human S1P4 receptor antagonism | S1P4-expressing cells, antagonist mode, reporter read-out | inhibition, % at 4.98 µM | 0.26% of 220,000 active | AID 1510; in the data active means inhibition above about 29%;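 further: 0% = wells stimulated with agonist and 100% = vehicle wells without agonist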
S1P3 antagonist = S1P3 (human) receptor antagonism; 0.27% of 170,000 active; CHO S1P3 NFAT-BLA reporter, FRET fluorescence, antagonist mode; inhibition, % at 4.98 µM; Q99500;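 active means inhibition above the plate cutoff, the mean inhibition of test wells on that plate plus 3 SD, cut at about 28% in these data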;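 further: cells challenged with S1P at its EC80 of 0.8 µM; blue over green emission ratio from cleaved BLA substrate after 4 h stimulation; 0% = S1P-stimulated wells and 100% = unstimulated DMSO-only wells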
G6PDH counter = counter-screen for TbHK1 inhibitors: Leuconostoc G6PDH inhibition; shares compounds with TbHK1 inh; purified G6PDH, NADH absorbance, 1 h; inhibition, % at 10 µM; 7% of 210 active; AID 2516;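 active means at least 50% inhibition in the glucose-6-phosphate dehydrogenase coupled counterscreen; inconclusive means no clear call, values can overlap the other calls; inactive means inhibition below 50%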
TbHK1 confirm = T. brucei hexokinase 1 inhibition, rescreen; shares compounds with TbHK1 inh; recombinant TbHK1, G6PDH-coupled NADH A340 absorbance; inhibition, % at 10 µM; 10% of 210 active; AID 2560;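 active means inhibition of at least 50% in both of the two screening runs; inconclusive means at least 50% in one run, below 50% in the other; inactive means inhibition below 50% in both runs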;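 further: 0% and 100% set by the maximum and minimum signal control wells on each plate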
Active calls of the source: *; ? = inconclusive; nt = no result given.

SMILES	Biofilm kill mix	TbHK1 inh	S1P4 agonist	Dynein cargo inh	S1P4 antagonist	S1P3 antagonist	G6PDH counter	TbHK1 confirm
CCOc1ccc(NC(N)=O)cc1	nt	60*	3	-0.53	-40	-15	-1	4
COC(=O)c1cc(Nc2ncnc3c2cnn3-c2ccccc2)cc(C(=O)OC)c1	nt	nt	nt	nt	nt	6	nt	nt
C/C(Cl)=C/Cn1c(=O)c2c(nc(Br)n2Cc2ccccc2)n(C)c1=O	nt	58*	0	-0.56	2	38	-5	4
Oc1ccccc1C1Nc2cccc3cccc(c23)N1	nt	-18	2	-0.99	-30	17	nt	nt
O=S(=O)(Cc1ccccc1Cl)CC(O)COc1ccccc1Cl (stereo not given)	nt	53*	-2	-0.73	2	nt	13	12
O=C1CC(C(=O)NCc2ccccc2)C2(CCCC2)O1 (stereo not given)	nt	55*	2	-0.49	-18	-2	1	2
Cc1cccc(C(=O)NC(=S)NNC(=O)c2ccc(Cl)cc2)c1	11	62*	1	-0.71	-2	-17	-44	-39
Cc1cc(Cl)ccc1NC(=O)C1CCN(S(C)(=O)=O)CC1	7	-9	3	2.2	2	-19	nt	nt
CCOC(=O)c1c(C)c(C(=O)NCc2cccnc2)c(C)n1C	nt	63*	1	0.78	-8	-15	-2	1
O=C1OC(N2CCN(C(=O)C3CCCO3)CC2)c2ccccc21 (stereo not given)	nt	63*	2	-0.78	-25	-35	-3	3
O=C(CCCN1C(=O)c2cccc3cccc(c23)C1=O)Nc1ccon1	16	-16	0	-1.1	-15	-9	nt	nt
O=C(O)CCN=C1CCCc2ccccc2N1	nt	54*	1	-0.89	-14	-11	-1	4
Cc1ccc(Cn2c(-n3nc(C)cc3C)nc3c2c(=O)[nH]c(=O)n3C)cc1	nt	56*	0	1.1	-19	-19	-11	0
Cc1ccc(N2C(=O)CSC2c2cccnc2)cc1F (stereo not given)	nt	55*	2	0.74	-12	-41	-2	2
NC(=O)CSc1nnc(-c2ccc(S(=O)(=O)N3CCCC3)cc2)o1	7	-4	3	-0.41	5	nt	nt	nt
COc1ccc(O)c(CNc2ccccc2F)c1	14	0	-1	-0.83	1	-5	nt	nt
Cc1ccc(-c2cc3c(nn2)-c2ccccc2C3=O)cc1	20	-12	-1	-0.017	-14	27	nt	nt
Cc1ccccc1Nc1nc(N)nc(CN2CCN(C(=O)c3ccccc3)CC2)n1	12	8	-1	0.4	-24	-19	nt	nt
O=C(CCC(=O)Nc1ccc(Oc2ccccc2)cc1)NCCO	nt	50*	-1	0.44	-21	22	-10	2
COc1cc(C(=O)NCC(=O)N/N=C(/C)c2cccs2)cc(OC)c1OC	-3	32	-2	0.38	-9	4	nt	nt
COCCNC(=S)Nc1ccc(Cl)c(Cl)c1	5	-1	-1	-0.43	5	12	nt	nt
COc1ccc(CNC2=CC(=O)CC(C)(C)C2)cc1	nt	57*	2	-0.43	-12	20	-2	-3
COc1ccc(C2C(C#N)=C(N)Oc3cc(C)[nH]c(=O)c32)cc1OC (stereo not given)	19	-9	0	-0.57	15	4	nt	nt
CC(=O)Nc1nc2ccccc2n1CCOc1ccccc1Cl	nt	52*	0	-0.86	-13	-15	0	-4
CCn1c(N2CCN(C(=S)Nc3ccc(OC)cc3)CC2)nc2ccccc21	2	3	3	-0.39	-2	-7	nt	nt
O=C(CN1C(=O)CC(c2ccccc2)S(=O)(=O)c2ccccc21)N1CCCC1 (stereo not given)	12	0	2	0.57	-3	-8	nt	nt
CC1CCC(NC(=O)c2ccc(CS(=O)(=O)Cc3ccccc3F)o2)CC1 (stereo not given)	nt	61*	-1	-0.16	4	-11	-4	7
CCCCc1oc2ccccc2c1C(=O)c1cc(I)c(OCCN(CC)CC)c(I)c1	14	63*	2	0.12	-7	1	8	6

Bioassay records from PubChem.
